Measured values taken from ChEMBL document CHEMBL1157100, “The alkyl-connected 2-amino-6-vinylpurine (AVP) crosslinking agent for improved selectivity to the cytosine base in RNA” (Bioorg Med Chem, 2010).
The source made the active and inactive calls. The calls are words filed in the database; no cut-off is given here.

Columns and labels:
Type in all cases: nucleic-acid assay
Nucleic Acid [1] = assay: Binding affinity to FAM-tagged r-(CAAGCGGAGAAAYUAAUUGCGGGUCGC)-RNA assessed as crosslinking at 10 uM by alkylation method
Outline: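 Reactive ODN at 10 µM with 1 µM FAM-labeled target DNA or RNA in 100 mM NaCl, 50 mM MES pH 5 plus RNase OUT, mixed at 0 °C and then incubated at 37 °C. Reactions were stopped at set times with formamide/EDTA/bromophenol blue buffer. Products were resolved on 15% denaturing polyacrylamide gel with 7 M urea, and FAM band intensities were quantified to give crosslinking yield.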

Nucleic Acid [2] = assay: Binding affinity to r-(ACGUGAAUUGUUCAACAGUAUGGGCAU)-RNA assessed as melting temperature at 1.5 uM by UV-visible spectrophotometry
Outline: (§1)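 Each strand at 1.5 µM: ODN plus complementary 27-mer RNA in 100 mM NaCl, 50 mM MES pH 5. Samples were heated at 85 °C for 10 min and cooled slowly. Melting curves were recorded at 260 nm while warming 20 to 80 °C at 1.0 °C/min to obtain Tm.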

Nucleic Acid [3] = assay: Binding affinity to r-(CGCUGGGCGUUAAUCAAAGAGGCGAAC)-RNA assessed as melting temperature at 1.5 uM by UV-visible spectrophotometry; outline: as §1

| Activity (Nucleic Acid [1]) | Tm (Nucleic Acid [2]) [°C] | Tm (Nucleic Acid [3]) [°C] | SMILES |
| --- | --- | --- | --- |
| inactive | 49.7 | – | CSCCc1nc(N)nc2c1ncn2CC[C@H]1C[C@H](OP(=O)(O)OC[C@H]2O[C@@H](n3cc(C)c(=O)[nH]c3=O)C[C@@H]2OP(=O)(O)OC[C@H]2O[C@@H](n3cc(C)c(=O)[nH]c3=O)C[C@@H]2OP(=O)(O)OC[C@H]2O[C@@H](n3cnc4c(=O)[nH]c(N)nc43)[C@H](O)[C@@H]2OP(=O)(O)OC[C@H]2O[C@@H](n3cnc4c(N)ncnc43)[C@H](O)[C@@H]2OP(=O)(O)OC[C@H]2O[C@@H](n3cnc4c(=O)[nH]c(N)nc43)[C@H](O)[C@@H]2OP(=O)(O)OC[C@H]2O[C@@H](n3ccc(N)nc3=O)[C@H](O)[C@@H]2OP(=O)(O)OC[C@H]2O[C@@H](n3cnc4c(N)ncnc43)[C@H](O)[C@@H]2OP(=O)(O)OC[C@H]2O[C@@H](n3cnc4c(N)ncnc43)[C@H](O)[C@@H]2OP(=O)(O)OC[C@H]2O[C@@H](n3cc(C)c(=O)[nH]c3=O)C[C@@H]2OP(CCC#N)N(C(C)C)C(C)C)[C@@H](COP(=O)(O)O[C@H]2C[C@H](n3cc(C)c(=O)[nH]c3=O)O[C@@H]2COP(=O)(O)O[C@H]2[C@@H](O)[C@H](n3ccc(N)nc3=O)O[C@@H]2COP(=O)(O)O[C@H]2[C@@H](O)[C@H](n3cnc4c(N)ncnc43)O[C@@H]2COP(=O)(O)O[C@H]2C[C@H](n3cc(C)c(=O)[nH]c3=O)O[C@@H]2COP(=O)(O)O[C@H]2[C@@H](O)[C@H](n3cnc4c(N)ncnc43)O[C@@H]2COP(=O)(O)O[C@H]2[C@@H](O)[C@H](n3ccc(N)nc3=O)O[C@@H]2COP(=O)(O)O[C@H]2[C@@H](O)[C@H](n3ccc(N)nc3=O)O[C@@H]2COP(=O)(O)O[C@H]2[C@@H](O)[C@H](n3ccc(N)nc3=O)O[C@@H]2COP(=O)(O)O[C@H]2[C@@H](O)[C@H](n3cnc4c(=O)[nH]c(N)nc43)O[C@@H]2COP(=O)(O)O[C@H]2C[C@H](n3cc(C)c(=O)[nH]c3=O)O[C@@H]2COP(=O)(O)O[C@H]2[C@@H](O)[C@H](n3cnc4c(N)ncnc43)O[C@@H]2CO)O1 (some centres undefined) |
| inactive | 53.3 | – | CSCCc1nc(N)nc2c1ncn2[C@H]1C[C@H](OP(=O)(O)OC[C@H]2O[C@@H](n3cc(C)c(=O)[nH]c3=O)C[C@@H]2OP(=O)(O)OC[C@H]2O[C@@H](n3cc(C)c(=O)[nH]c3=O)C[C@@H]2OP(=O)(O)OC[C@H]2O[C@@H](n3cnc4c(=O)[nH]c(N)nc43)[C@H](O)[C@@H]2OP(=O)(O)OC[C@H]2O[C@@H](n3cnc4c(N)ncnc43)[C@H](O)[C@@H]2OP(=O)(O)OC[C@H]2O[C@@H](n3cnc4c(=O)[nH]c(N)nc43)[C@H](O)[C@@H]2OP(=O)(O)OC[C@H]2O[C@@H](n3ccc(N)nc3=O)[C@H](O)[C@@H]2OP(=O)(O)OC[C@H]2O[C@@H](n3cnc4c(N)ncnc43)[C@H](O)[C@@H]2OP(=O)(O)OC[C@H]2O[C@@H](n3cnc4c(N)ncnc43)[C@H](O)[C@@H]2OP(=O)(O)OC[C@H]2O[C@@H](n3cc(C)c(=O)[nH]c3=O)C[C@@H]2OP(CCC#N)N(C(C)C)C(C)C)[C@@H](COP(=O)(O)O[C@H]2C[C@H](n3cc(C)c(=O)[nH]c3=O)O[C@@H]2COP(=O)(O)O[C@H]2[C@@H](O)[C@H](n3ccc(N)nc3=O)O[C@@H]2COP(=O)(O)O[C@H]2[C@@H](O)[C@H](n3cnc4c(N)ncnc43)O[C@@H]2COP(=O)(O)O[C@H]2C[C@H](n3cc(C)c(=O)[nH]c3=O)O[C@@H]2COP(=O)(O)O[C@H]2[C@@H](O)[C@H](n3cnc4c(N)ncnc43)O[C@@H]2COP(=O)(O)O[C@H]2[C@@H](O)[C@H](n3ccc(N)nc3=O)O[C@@H]2COP(=O)(O)O[C@H]2[C@@H](O)[C@H](n3ccc(N)nc3=O)O[C@@H]2COP(=O)(O)O[C@H]2[C@@H](O)[C@H](n3ccc(N)nc3=O)O[C@@H]2COP(=O)(O)O[C@H]2[C@@H](O)[C@H](n3cnc4c(=O)[nH]c(N)nc43)O[C@@H]2COP(=O)(O)O[C@H]2C[C@H](n3cc(C)c(=O)[nH]c3=O)O[C@@H]2COP(=O)(O)O[C@H]2[C@@H](O)[C@H](n3cnc4c(N)ncnc43)O[C@@H]2CO)O1 (some centres undefined) |

Further lines, the compound ahead of its results:

| SMILES | Activity (Nucleic Acid [1]) | Tm (Nucleic Acid [2]) [°C] | Tm (Nucleic Acid [3]) [°C] |
| --- | --- | --- | --- |
| CSCCc1nc(N)nc2c1ncn2[C@H]1C[C@H](OP(=O)(O)OC[C@H]2O[C@@H](n3cnc4c(N)ncnc43)[C@H](O)[C@@H]2OP(=O)(O)OC[C@H]2O[C@@H](n3cc(C)c(=O)[nH]c3=O)C[C@@H]2OP(=O)(O)OC[C@H]2O[C@@H](n3cc(C)c(=O)[nH]c3=O)C[C@@H]2OP(=O)(O)OC[C@H]2O[C@@H](n3cnc4c(N)ncnc43)[C@H](O)[C@@H]2OP(=O)(O)OC[C@H]2O[C@@H](n3cnc4c(N)ncnc43)[C@H](O)[C@@H]2OP(=O)(O)OC[C@H]2O[C@@H](n3ccc(N)nc3=O)[C@H](O)[C@@H]2OP(=O)(O)OC[C@H]2O[C@@H](n3cnc4c(=O)[nH]c(N)nc43)[C@H](O)[C@@H]2OP(=O)(O)OC[C@H]2O[C@@H](n3ccc(N)nc3=O)[C@H](O)[C@@H]2OP(=O)(O)OC[C@H]2O[C@@H](n3ccc(N)nc3=O)[C@H](O)[C@@H]2OP(=O)(O)O)[C@@H](COP(=O)(O)O[C@H]2C[C@H](n3cc(C)c(=O)[nH]c3=O)O[C@@H]2COP(=O)(O)O[C@H]2C[C@H](n3cc(C)c(=O)[nH]c3=O)O[C@@H]2COP(=O)(O)O[C@H]2C[C@H](n3cc(C)c(=O)[nH]c3=O)O[C@@H]2COP(=O)(O)O[C@H]2[C@@H](O)[C@H](n3ccc(N)nc3=O)O[C@@H]2COP(=O)(O)O[C@H]2C[C@H](n3cc(C)c(=O)[nH]c3=O)O[C@@H]2COP(=O)(O)O[C@H]2[C@@H](O)[C@H](n3ccc(N)nc3=O)O[C@@H]2COP(=O)(O)O[C@H]2[C@@H](O)[C@H](n3ccc(N)nc3=O)O[C@@H]2COP(=O)(O)O[C@H]2[C@@H](O)[C@H](n3cnc4c(=O)[nH]c(N)nc43)O[C@@H]2COP(=O)(O)O[C@H]2[C@@H](O)[C@H](n3ccc(N)nc3=O)O[C@@H]2COP(=O)(O)O[C@H]2C[C@H](n3cc(C)c(=O)[nH]c3=O)O[C@@H]2COP(=O)(O)O[C@H]2C[C@H](n3cc(C)c(=O)[nH]c3=O)O[C@@H]2CO)O1 | Active | – | 49.4 |
| Cc1cn([C@H]2C[C@H](OP(CCC#N)N(C(C)C)C(C)C)[C@@H](COP(=O)(O)O[C@H]3[C@@H](O)[C@H](n4cnc5c(N)ncnc54)O[C@@H]3COP(=O)(O)O[C@H]3[C@@H](O)[C@H](n4cnc5c(N)ncnc54)O[C@@H]3COP(=O)(O)O[C@H]3[C@@H](O)[C@H](n4ccc(N)nc4=O)O[C@@H]3COP(=O)(O)O[C@H]3[C@@H](O)[C@H](n4cnc5c(=O)[nH]c(N)nc54)O[C@@H]3COP(=O)(O)O[C@H]3[C@@H](O)[C@H](n4cnc5c(N)ncnc54)O[C@@H]3COP(=O)(O)O[C@H]3[C@@H](O)[C@H](n4cnc5c(=O)[nH]c(N)nc54)O[C@@H]3COP(=O)(O)O[C@H]3C[C@H](n4cc(C)c(=O)[nH]c4=O)O[C@@H]3COP(=O)(O)O[C@H]3C[C@H](n4cc(C)c(=O)[nH]c4=O)O[C@@H]3COP(=O)(O)O[C@H]3[C@@H](O)[C@H](n4cnc5c(=O)[nH]c(N)nc54)O[C@@H]3COP(=O)(O)O[C@H]3C[C@H](n4cc(C)c(=O)[nH]c4=O)O[C@@H]3COP(=O)(O)O[C@H]3[C@@H](O)[C@H](n4ccc(N)nc4=O)O[C@@H]3COP(=O)(O)O[C@H]3[C@@H](O)[C@H](n4cnc5c(N)ncnc54)O[C@@H]3COP(=O)(O)O[C@H]3C[C@H](n4cc(C)c(=O)[nH]c4=O)O[C@@H]3COP(=O)(O)O[C@H]3[C@@H](O)[C@H](n4cnc5c(N)ncnc54)O[C@@H]3COP(=O)(O)O[C@H]3[C@@H](O)[C@H](n4ccc(N)nc4=O)O[C@@H]3COP(=O)(O)O[C@H]3[C@@H](O)[C@H](n4ccc(N)nc4=O)O[C@@H]3COP(=O)(O)O[C@H]3[C@@H](O)[C@H](n4ccc(N)nc4=O)O[C@@H]3COP(=O)(O)O[C@H]3[C@@H](O)[C@H](n4cnc5c(=O)[nH]c(N)nc54)O[C@@H]3COP(=O)(O)O[C@H]3C[C@H](n4cc(C)c(=O)[nH]c4=O)O[C@@H]3COP(=O)(O)O[C@H]3[C@@H](O)[C@H](n4cnc5c(N)ncnc54)O[C@@H]3CO)O2)c(=O)[nH]c1=O (some centres undefined) | – | 64.1 | – |
| CSCCc1nc(N)nc2c1ncn2CC[C@H]1C[C@H](OP(=O)(O)OC[C@H]2O[C@@H](n3cnc4c(N)ncnc43)[C@H](O)[C@@H]2OP(=O)(O)OC[C@H]2O[C@@H](n3cc(C)c(=O)[nH]c3=O)C[C@@H]2OP(=O)(O)OC[C@H]2O[C@@H](n3cc(C)c(=O)[nH]c3=O)C[C@@H]2OP(=O)(O)OC[C@H]2O[C@@H](n3cnc4c(N)ncnc43)[C@H](O)[C@@H]2OP(=O)(O)OC[C@H]2O[C@@H](n3cnc4c(N)ncnc43)[C@H](O)[C@@H]2OP(=O)(O)OC[C@H]2O[C@@H](n3ccc(N)nc3=O)[C@H](O)[C@@H]2OP(=O)(O)OC[C@H]2O[C@@H](n3cnc4c(=O)[nH]c(N)nc43)[C@H](O)[C@@H]2OP(=O)(O)OC[C@H]2O[C@@H](n3ccc(N)nc3=O)[C@H](O)[C@@H]2OP(=O)(O)OC[C@H]2O[C@@H](n3ccc(N)nc3=O)[C@H](O)[C@@H]2OP(=O)(O)O)[C@@H](COP(=O)(O)O[C@H]2C[C@H](n3cc(C)c(=O)[nH]c3=O)O[C@@H]2COP(=O)(O)O[C@H]2C[C@H](n3cc(C)c(=O)[nH]c3=O)O[C@@H]2COP(=O)(O)O[C@H]2C[C@H](n3cc(C)c(=O)[nH]c3=O)O[C@@H]2COP(=O)(O)O[C@H]2[C@@H](O)[C@H](n3ccc(N)nc3=O)O[C@@H]2COP(=O)(O)O[C@H]2C[C@H](n3cc(C)c(=O)[nH]c3=O)O[C@@H]2COP(=O)(O)O[C@H]2[C@@H](O)[C@H](n3ccc(N)nc3=O)O[C@@H]2COP(=O)(O)O[C@H]2[C@@H](O)[C@H](n3ccc(N)nc3=O)O[C@@H]2COP(=O)(O)O[C@H]2[C@@H](O)[C@H](n3cnc4c(=O)[nH]c(N)nc43)O[C@@H]2COP(=O)(O)O[C@H]2[C@@H](O)[C@H](n3ccc(N)nc3=O)O[C@@H]2COP(=O)(O)O[C@H]2C[C@H](n3cc(C)c(=O)[nH]c3=O)O[C@@H]2COP(=O)(O)O[C@H]2C[C@H](n3cc(C)c(=O)[nH]c3=O)O[C@@H]2CO)O1 | Active | – | 50.4 |
